Test results published in ChEMBL document CHEMBL3243995, “Synthesis of phenolic group containing analogues of porcine secretin and their immunological properties” (J Med Chem, 1977).
Where a SMILES comes first, the peptide text is derived from it. The star is where a group is joined. Desaminotyrosyl = O=C(CCc1ccc(O)cc1)*

Assays:
[1] = Retardation factor of the compound using 1-BuOH-AcOH-H2O at ratio of 4:1:5 as solvent system by thin layer chromatography; format: physicochemical
In short: (§1)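 Thin-layer chromatography spots were detected with Sakaguchi, Pauly, chlorine-tolidine and ninhydrin reagents.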

[2] = Retardation factor of the compound using 1-BuOH-pyridine-AcOH-H2O at ratio of 30:20:6:24 as solvent system by thin layer chromatography; format: physicochemical; in short: as §1
[3] = tested on: Canis familiaris; assay: Induction of pancreatic juice secretion in iv dosed anesthetized dog relative to natural porcine secretin; format: functional, Canis lupus familiaris
In short: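 Anesthetized dogs received the synthetic peptides by intravenous injection. The volume of pancreatic juice secreted was compared with that produced by pure natural porcine secretin. Responses were evaluated in four-point assays.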

| Compound | Rf [1] | Rf [2] | Activity [3] |
| --- | --- | --- | --- |
| H-HSDGTFTSELSRLRDSARLQRLLQGLV-NH2 [listing 1 of 2 here] | 0.19 | 0.58 | – |
| H-HSDGTYTSELSRLRDSARLQRLLQGLV-NH2 | 0.18 | 0.56 | 1.3% |
| CC(C)C[C@H](NC(=O)CNC(=O)[C@H](CCC(N)=O)NC(=O)[C@H](CC(C)C)NC(=O)[C@H](CC(C)C)NC(=O)[C@H](CCCNC(=N)N)NC(=O)[C@H](CCC(N)=O)NC(=O)[C@H](CC(C)C)NC(=O)[C@H](CCCNC(=N)N)NC(=O)[C@H](C)NC(=O)[C@H](CO)NC(=O)[C@H](CC(=O)O)NC(=O)[C@H](CCCNC(=N)N)NC(=O)[C@H](CC(C)C)NC(=O)[C@H](CCCNC(=N)N)NC(=O)[C@H](CO)NC(=O)[C@H](CC(C)C)NC(=O)[C@H](CCC(=O)O)NC(=O)[C@H](CO)NC(=O)[C@@H](NC(=O)[C@H](Cc1ccccc1)NC(=O)[C@@H](NC(=O)CNC(=O)[C@H](CC(=O)O)NC(=O)[C@H](CO)NC(=O)[C@H](Cc1cnc[nH]1)NC(=O)CCc1ccc(O)cc1)[C@@H](C)O)[C@@H](C)O)C(=O)N[C@H](C(N)=O)C(C)C (Desaminotyrosyl-HSDGTFTSELSRLRDSARLQRLLQGLV-NH2) | 0.2 | 0.58 | 4.1% |
| H-HSDGTFTSELSRLRDSARLQRLLQGLV-NH2 [listing 2 of 2 here] | – | – | 107.5% |
| H-YHSDGTFTSELSRLRDSARLQRLLQGLV-NH2 | 0.18 | 0.52 | 25.6% |
| H-YSDGTFTSELSRLRDSARLQRLLQGLV-NH2 | 0.2 | 0.56 | 4.3% |
